Screening results deposited in PubChem by several laboratories.
Only some compounds are listed: those with a hit (about 2.2% of all), similar ones and a draw of the others.
TRAIL sens C8 – sensitizes caspase-8 expressing cells to TRAIL. NB7+C8 cells + TRAIL, ATPlite viability luminescence. inhibition (viability loss, TRAIL sensitization), % at 10 µM. 1% of 360,000 active. AID 624354;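 active means compounds causing at least 50% loss of cell viability in the single-dose screen, relative to plate controls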
PPC-1+TRAIL kill – PPC-1 cancer cell killing with TRAIL present; PPC-1 cells + TRAIL, ATPLite viability luminescence; cell killing (% activity), % at 4 µM or 5 µM; 0.41% of 220,000 active; AID 1443;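 active means cell killing above 50% in the first pass at 4 µM, then a duplicate retest at 5 µM averaging 50% or more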;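 further: plate controls were cells with TRAIL plus DMSO for no effect and medium-only wells lacking cells for full effect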
Wee1 degr inh – inhibitors of human Wee1 degradation; P30291; HeLa Luc-Wee1K328M stability, luciferase luminescence; 100% = proteasome inhibitor MG132 effect; reporter increase, % at 5 µM; 1.2% of 220,000 active; AID 1321;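 active means activation above the mean of all tested compounds plus 3 SD, set per screening run, cut at about 8.8% in these data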;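 further: cells exposed to compound for 20 h before luminescence read; 0% = DMSO alone and 100% = MG132 at 30 µM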
FLuc act counter – firefly luciferase counter-screen for stimulation assays | activation factor at 10 µM | 200,000 tested, under 10 active | P08659 | ATPlite luciferase biochemical, luminescence, 10 min; 0 = ATP-free wells, 1 = DMSO control;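 active means luciferase activation factor, scaled between plate controls, of at least 2 with compound at 10 µM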
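Assay system: Luciferase/luciferin detection reagent, cell-free biochemical luciferase assay / Read-out: luciferase activation / Benchmarks: No-ATP low control, compound-free enzyme-plus-ATP high control / Medium: PBS buffer for ATP / Detection: luminescence measurement of luciferase light output / Schedule: 10 min at ambient temperature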
FLuc inh counter – counter-screen for luciferase assay inhibitors: firefly luciferase inhibition; P08659; 1.5% of 200,000 active; inhibition, % at 10 µM; ATPLite firefly luciferase biochemical luminescence, 10 min;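 active means inhibition above about 50% when tested at 10 µM, limit read from the data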
PKD1 kinase inh – blocks activity of human protein kinase D1; Q15139; PKD1 kinase fluorescence polarization assay; inhibition, % (concentration not given with the values); 0.056% of 200,000 active; AID 797; in the data active means inhibition above about 50%
Target sequence (Q15139 whole entry, looked up): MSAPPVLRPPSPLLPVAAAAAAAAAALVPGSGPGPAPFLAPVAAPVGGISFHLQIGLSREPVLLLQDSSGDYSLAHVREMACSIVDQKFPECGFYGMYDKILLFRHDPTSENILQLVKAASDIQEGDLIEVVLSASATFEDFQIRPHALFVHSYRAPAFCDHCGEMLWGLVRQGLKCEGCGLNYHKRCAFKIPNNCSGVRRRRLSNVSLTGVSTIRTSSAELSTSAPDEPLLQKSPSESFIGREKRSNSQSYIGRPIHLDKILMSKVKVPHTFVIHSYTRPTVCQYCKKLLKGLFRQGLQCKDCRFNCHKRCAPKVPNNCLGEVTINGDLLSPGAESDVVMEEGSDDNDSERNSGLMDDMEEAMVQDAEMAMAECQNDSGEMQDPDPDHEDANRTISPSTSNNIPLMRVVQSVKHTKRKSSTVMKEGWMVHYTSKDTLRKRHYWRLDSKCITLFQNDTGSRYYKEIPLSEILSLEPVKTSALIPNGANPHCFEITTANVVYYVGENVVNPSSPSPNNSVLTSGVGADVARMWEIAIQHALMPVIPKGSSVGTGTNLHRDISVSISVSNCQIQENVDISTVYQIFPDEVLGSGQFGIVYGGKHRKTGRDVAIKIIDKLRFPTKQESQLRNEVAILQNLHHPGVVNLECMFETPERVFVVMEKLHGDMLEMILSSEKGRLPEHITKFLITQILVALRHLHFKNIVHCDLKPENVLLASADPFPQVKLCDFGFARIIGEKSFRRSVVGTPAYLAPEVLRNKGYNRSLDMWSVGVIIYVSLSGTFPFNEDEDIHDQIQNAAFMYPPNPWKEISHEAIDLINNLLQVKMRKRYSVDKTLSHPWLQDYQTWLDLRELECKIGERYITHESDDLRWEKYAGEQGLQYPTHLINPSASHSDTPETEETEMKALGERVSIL
Wee1 stab conf – human Wee1 degradation inhibition, confirmation; shares compounds with Wee1 degr inh; HeLa Luc-Wee1K328M degradation, luminescence; vehicle 0%, proteasome-blocked wells 100%; activation, % at 5 µM; 4% of 1,100 active; in the data active means activation above about 8.9%
The depositor's hits bear a star; . = no result shown.

SMILES	TRAIL sens C8	PPC-1+TRAIL kill	Wee1 degr inh	FLuc act counter	FLuc inh counter	PKD1 kinase inh	Wee1 stab conf
Cc1nnc(NC(=O)c2ccc3ccccc3n2)s1	31	30	14*	0.6	36	12	6
O=C(Nc1ccc(-c2cn3ccccc3n2)cc1)c1ccc(Cl)cc1	0	23	-3	1	0	14	.
CC(C)(C)NC(=O)NCCc1ccccc1	3	1	13*	.	.	.	-1
O=C(Nc1nc2ccccc2[nH]1)c1cccs1	44	47	12*	0.3	69*	1	-1
O=C(CN1N=C(c2ccccc2)CCC1=O)NCCN1CCc2ccccc2C1	3	-1	13*	1	0	0	1
O=C(CC(=O)c1ccccc1O)c1cccc(F)c1	31	-19	11*	1	-2	-8	4
O=c1[nH]c2ccccc2nc1/C=C(\O)c1cccs1	37	14	16*	0.6	45	-5	9.6*
Cc1ccc(C)c(S(=O)(=O)N(C)C2(C)CCS(=O)(=O)C2)c1 (stereo not given)	-4	.	.	.	.	.	.
CC(Cc1cccs1)NC(=O)Nc1ccc([N+](=O)[O-])cc1 (stereo not given)	4	-7	3	1	1	0	.
CCn1c(CSc2nc(C)cc(C)n2)nnc1SCC(=O)N1CCCc2ccccc21	9	15	14*	1	-2	-11	1
COn1c(SCC(N)=O)nc2ccccc2c1=O	19	8	-2	1	4	-9	.
Cc1ccc(Nc2cc(C)nn2-c2nc(C)cc(=O)[nH]2)cc1	-14	-1	129*	1.1	-5	8	123*
Fc1ccccc1-c1nc(-c2ccncc2)no1	-5	.	.	.	.	.	.
Cc1c(CC(=O)NCCCO)c(=O)oc2cc3c(cc12)CCC(C)(C)O3	-1	.	.	.	.	.	.
Cc1ccc2nc(N(CCCN(C)C)C(=O)c3cc4ccccc4oc3=O)sc2c1	5	28	15*	1.1	-6	-18	-2
O=C(Nc1ccccc1NC(=O)c1ccc(F)cc1)c1ccc(F)cc1	-18	.	.	.	.	.	.
CCC(C(=O)Nc1nccs1)c1ccccc1 (stereo not given)	-3	2	17*	1.1	-6	-3	1
COc1cccc(NC(=O)C2CC(=O)OC23CCOC(C)(C)C3)c1 (stereo not given)	0	13	24*	1.1	-9	-1	2
CSc1nc(N)nc2c1ncn2CC(=O)NCc1ccc2[nH]ccc2c1	12	.	.	.	.	.	.
CCN(CC)S(=O)(=O)c1cc(C(=O)N(C)CC(=O)Nc2ccc(Cl)cc2)ccc1Cl	-5	17	12*	1	-4	4	0
CCS(=O)(=O)c1ccc(O)c(NC(=O)c2cc(-c3ccccn3)nc3ccccc23)c1	-9	.	.	.	.	.	.
Cn1c(CCN2CCCCC2)nc2cc(NC(=O)COc3ccc(Cl)cc3)ccc21	4	.	.	.	.	.	.
CC(C)(C)OC(=O)C(Cl)(C(=O)OC(C)(C)C)c1ccc2nnnn2n1	24	8	11*	1	0	6	0
COc1ccc(-c2nc(NC(=O)c3n[nH]c(=O)c4ccccc34)sc2C)cc1	36	33	32*	1.1	-7	-12	-3
O=C(Nc1ccc2ccccc2n1)c1ccccc1Cl	37	.	.	.	.	.	.
SMILES	TRAIL sens C8	PPC-1+TRAIL kill	Wee1 degr inh	FLuc act counter	FLuc inh counter	PKD1 kinase inh	Wee1 stab conf
Cc1cccc(C(=O)N2CCCCCC2)c1	-3	0	-1	1	-5	6	.
O=c1c2ccccc2nc2sc(Nc3ccc(F)cc3)nn12	23	.	.	.	.	.	.
CCCCCCCNC(=O)C1(CC2CC(c3cccc(Br)c3)=NO2)CCN(C(=O)Cc2ccc(F)cc2)CC1 (stereo not given)	-3	.	.	.	.	.	.
Cc1ccc(S(=O)(=O)N2CCCCC2)cc1C(=O)Nc1cccnc1	19	7	18*	.	.	.	2
CCN1CCN(Cc2ccc(NC(=O)c3cc(NC(=O)c4nccnc4N)cc(OC)c3)cc2C(F)(F)F)CC1	12	30	.	.	.	.	.
O=C(N/N=C/c1cccs1)/C(=C/c1ccccc1)NC(=O)c1ccccc1	1	20	12*	1	-4	-5	-2
Oc1ccc(-c2cc(-c3ccc(O)cc3)nc(-c3ccccc3)n2)cc1	-9	.	.	.	.	.	.
COc1cc(/C=C/c2nc3ccccc3c(=O)[nH]2)cc(OC)c1OC	10	.	.	.	.	.	.
CN(Cc1cc2ccccc2[nH]c1=O)S(C)(=O)=O	3	9	13*	1	-4	9	-1
O=c1[nH]c2ccccc2nc1/C=C/c1ccc(O)cc1	36	12	11*	0.5	54*	10	6
CS(=O)(=O)c1ccc2nc(NC(=O)c3ccc(N4C(=O)CCC4=O)cc3)sc2c1	.	17	-3	.	.	.	.
Cc1cccn2c1nc(=S)n2C(=O)c1ccco1	41	28	12*	0.1	85*	-11	10*
CCOC(=O)C1=c2/c(=C/c3ccncc3)c(N)c(C(=O)OC)n2C(=O)C(c2ccncc2)S1 (stereo not given)	3	26	19*	1	-5	0	1
O=C(NN=C1CCCCCCCCCCC1)c1ccncc1	-9	11	4	1	-2	-1	.
CCOC(=O)C1(CC2CCCCO2)CCN(C(=O)Nc2ccccc2CC)CC1 (stereo not given)	-4	7	-2	1	-2	-3	.
COc1cc(/C=N/NC(=O)c2cc(C3CC3)[nH]n2)ccc1O	-12	12	12*	.	.	.	-1
CN(C)C(=S)N=Nc1[nH]c2ccccc2c1O	.	15	11*	0.9	13	0	-1
COc1ccc([N+](=O)[O-])cc1/C=N/Nc1nn[nH]n1	-4	-4	1	1	-4	-5	.
O=C(Nc1ccc(N2CCOCC2)c(Cl)c1)c1ccc(-n2cnnc2)cc1Cl	-14	.	.	.	.	.	.
CCSC1=N/C(=C\C=C2/Oc3ccccc3N2CC)C(=O)S1	-17	3	1	.	.	.	.
O=C(NCC1CCCN(Cc2ccccc2F)C1)c1cccc(C(F)(F)F)c1 (stereo not given)	5	20	-2	1.1	-5	-1	.
Cc1cc(C)n2nc(-c3ccc(F)cc3)nc2n1	8	-2	16*	0.7	29	-8	2
CC=C1OC(n2cnc3c(N)ncnc32)C(O)C1O (stereo not given)	-10	.	.	.	.	.	.
